The source made the active and inactive calls. The rule behind the calls is not given here.
Assays:
Histone deacetylase 2 = Histone deacetylase 2 (Homo sapiens, UniProt Q92769); experiment: Inhibition of human HDAC2 using RHKKAc peptide as substrate
[1] = target: T1, Protein deacetylase HDAC6 (Homo sapiens, UniProt Q9UBN7); experiment: Inhibition of human HDAC6 using RHKKAc peptide as substrate
T1 sequence (Q9UBN7 whole entry): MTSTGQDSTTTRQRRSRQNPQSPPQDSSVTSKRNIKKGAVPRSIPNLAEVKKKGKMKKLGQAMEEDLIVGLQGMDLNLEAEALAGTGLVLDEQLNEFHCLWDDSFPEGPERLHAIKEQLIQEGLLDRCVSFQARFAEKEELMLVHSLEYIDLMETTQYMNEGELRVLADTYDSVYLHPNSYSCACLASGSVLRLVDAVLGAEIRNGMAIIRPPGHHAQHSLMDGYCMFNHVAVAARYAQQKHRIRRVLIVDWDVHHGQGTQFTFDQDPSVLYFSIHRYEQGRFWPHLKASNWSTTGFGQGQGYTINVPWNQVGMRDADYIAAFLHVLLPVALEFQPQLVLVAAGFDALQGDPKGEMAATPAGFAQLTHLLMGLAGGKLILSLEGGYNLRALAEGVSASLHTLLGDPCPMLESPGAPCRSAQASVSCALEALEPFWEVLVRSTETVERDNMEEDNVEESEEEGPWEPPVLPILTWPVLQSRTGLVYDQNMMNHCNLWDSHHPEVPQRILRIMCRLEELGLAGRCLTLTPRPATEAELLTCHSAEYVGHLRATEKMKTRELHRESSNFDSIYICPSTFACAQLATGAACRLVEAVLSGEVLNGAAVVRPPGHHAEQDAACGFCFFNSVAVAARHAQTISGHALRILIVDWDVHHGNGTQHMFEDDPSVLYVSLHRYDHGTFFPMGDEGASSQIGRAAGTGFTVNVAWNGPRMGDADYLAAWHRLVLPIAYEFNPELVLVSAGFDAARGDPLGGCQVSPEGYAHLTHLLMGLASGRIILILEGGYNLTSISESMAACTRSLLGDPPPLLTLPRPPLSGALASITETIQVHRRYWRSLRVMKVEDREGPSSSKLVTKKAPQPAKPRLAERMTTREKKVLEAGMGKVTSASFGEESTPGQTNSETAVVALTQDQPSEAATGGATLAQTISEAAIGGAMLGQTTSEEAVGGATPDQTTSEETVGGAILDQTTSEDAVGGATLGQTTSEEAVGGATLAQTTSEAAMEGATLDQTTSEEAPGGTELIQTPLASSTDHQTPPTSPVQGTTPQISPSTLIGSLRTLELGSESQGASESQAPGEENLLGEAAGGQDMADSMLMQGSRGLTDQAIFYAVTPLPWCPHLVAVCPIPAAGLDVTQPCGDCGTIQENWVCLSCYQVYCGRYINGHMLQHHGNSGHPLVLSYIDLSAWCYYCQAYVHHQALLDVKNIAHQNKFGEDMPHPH

Histone deacetylase 1 = Histone deacetylase 1 (Homo sapiens, UniProt Q13547); experiment: Inhibition of human HDAC1 using RHKKAc peptide as substrate
Histone deacetylase 1, sequence (Q13547 whole entry): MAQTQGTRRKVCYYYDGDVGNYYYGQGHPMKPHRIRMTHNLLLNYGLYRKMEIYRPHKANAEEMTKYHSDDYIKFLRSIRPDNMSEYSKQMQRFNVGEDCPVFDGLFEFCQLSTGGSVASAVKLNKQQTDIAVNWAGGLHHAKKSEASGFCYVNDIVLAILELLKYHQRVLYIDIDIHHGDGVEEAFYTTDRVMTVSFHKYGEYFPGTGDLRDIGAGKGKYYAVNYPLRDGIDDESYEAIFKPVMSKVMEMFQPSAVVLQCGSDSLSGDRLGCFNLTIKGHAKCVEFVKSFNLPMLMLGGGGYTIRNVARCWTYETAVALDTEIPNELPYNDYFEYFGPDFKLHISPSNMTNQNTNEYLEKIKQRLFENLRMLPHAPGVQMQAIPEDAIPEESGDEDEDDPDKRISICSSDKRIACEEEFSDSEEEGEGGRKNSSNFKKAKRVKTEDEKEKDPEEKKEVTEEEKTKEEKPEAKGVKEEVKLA

Homo sapiens [2] = organism: Homo sapiens; experiment: Selectivity index, ratio of IC50 for human HDAC3 to IC50 for human HDAC6
Homo sapiens [3] = organism: Homo sapiens; experiment: Selectivity index, ratio of IC50 for human HDAC8 to IC50 for human HDAC6
[4] = target: T2, Polyamine deacetylase HDAC10 (Homo sapiens, UniProt Q969S8); experiment: Inhibition of human HDAC10 using RHKKAc peptide as substrate
T2 sequence (Q969S8 whole entry): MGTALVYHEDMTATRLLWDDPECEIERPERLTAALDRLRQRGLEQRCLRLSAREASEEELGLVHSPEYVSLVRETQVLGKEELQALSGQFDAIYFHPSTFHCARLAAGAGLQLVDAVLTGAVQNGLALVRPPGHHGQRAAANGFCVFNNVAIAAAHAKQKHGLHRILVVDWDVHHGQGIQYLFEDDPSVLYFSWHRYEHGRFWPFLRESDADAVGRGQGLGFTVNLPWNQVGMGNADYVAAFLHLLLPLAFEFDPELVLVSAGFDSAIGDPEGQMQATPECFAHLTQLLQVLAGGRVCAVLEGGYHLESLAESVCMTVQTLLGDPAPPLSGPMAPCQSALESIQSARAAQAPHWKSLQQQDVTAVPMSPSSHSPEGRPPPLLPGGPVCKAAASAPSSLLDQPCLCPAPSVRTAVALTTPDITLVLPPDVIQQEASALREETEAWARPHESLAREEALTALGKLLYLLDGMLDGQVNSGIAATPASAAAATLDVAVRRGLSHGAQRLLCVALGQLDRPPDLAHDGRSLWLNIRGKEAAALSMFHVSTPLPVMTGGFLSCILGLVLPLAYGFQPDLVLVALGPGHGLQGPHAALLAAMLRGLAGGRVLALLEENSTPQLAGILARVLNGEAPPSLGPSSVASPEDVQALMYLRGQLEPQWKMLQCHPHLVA

Homo sapiens [5] = organism: Homo sapiens; experiment: Selectivity index, ratio of IC50 for human HDAC10 to IC50 for human HDAC6
Homo sapiens [6] = organism: Homo sapiens; experiment: Selectivity index, ratio of IC50 for human HDAC1 to IC50 for human HDAC6
Homo sapiens [7] = organism: Homo sapiens; experiment: Selectivity index, ratio of IC50 for human HDAC2 to IC50 for human HDAC6
Histone deacetylase 8 = target: T3, Histone deacetylase 8 (Homo sapiens, UniProt Q9BY41); experiment: Inhibition of human HDAC8 using RHKAcKAc peptide as substrate
T3 sequence (Q9BY41 whole entry): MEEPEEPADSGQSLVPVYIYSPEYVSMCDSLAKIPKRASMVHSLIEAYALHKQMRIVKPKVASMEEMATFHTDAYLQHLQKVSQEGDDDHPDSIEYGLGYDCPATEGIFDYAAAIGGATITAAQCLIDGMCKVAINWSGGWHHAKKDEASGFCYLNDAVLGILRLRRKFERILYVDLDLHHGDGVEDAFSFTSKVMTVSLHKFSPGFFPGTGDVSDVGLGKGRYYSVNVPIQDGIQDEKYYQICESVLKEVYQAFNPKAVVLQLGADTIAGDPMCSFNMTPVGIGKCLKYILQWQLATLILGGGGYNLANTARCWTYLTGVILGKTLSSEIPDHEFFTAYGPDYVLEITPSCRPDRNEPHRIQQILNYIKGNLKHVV

Histone deacetylase 3 = Histone deacetylase 3 (Homo sapiens, UniProt O15379)
Histone deacetylase 3, sequence (O15379 whole entry): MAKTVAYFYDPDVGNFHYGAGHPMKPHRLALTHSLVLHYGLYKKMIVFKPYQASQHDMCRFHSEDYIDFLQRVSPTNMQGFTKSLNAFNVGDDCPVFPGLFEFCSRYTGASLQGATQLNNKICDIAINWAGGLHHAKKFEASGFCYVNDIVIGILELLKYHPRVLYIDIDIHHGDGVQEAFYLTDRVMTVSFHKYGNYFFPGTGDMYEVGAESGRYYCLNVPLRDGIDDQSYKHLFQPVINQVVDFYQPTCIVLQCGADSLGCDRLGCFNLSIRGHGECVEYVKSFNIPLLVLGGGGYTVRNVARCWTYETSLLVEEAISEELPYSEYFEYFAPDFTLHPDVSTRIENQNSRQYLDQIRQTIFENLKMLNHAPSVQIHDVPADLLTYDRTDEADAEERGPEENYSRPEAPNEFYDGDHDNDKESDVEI

[8] = target: T4, Protein deacetylase HDAC6 (Homo sapiens) (UniProt Q9UBN7); experiment: Inhibition of HDAC6 in human SH-SY5Y cells assessed as increase in acetylation of alpha-tubulin at 0.1 to 1 uM after 24 hrs by Western blot analysis; format: cell-based
T4 sequence (whole entry): T1 sequence (Q9UBN7 whole entry)
Procedure, shortened: (§1)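 SH-SY5Y cells in MEM with 10% FBS at 37 °C, 5% CO2, treated 24 h at 0.1–1 µM. Lysates in HEPES/Triton buffer; 20 µg protein run on SDS-PAGE and immunoblotted for acetyl-α-tubulin, α-tubulin, acetyl-histone H3 and histone H3 with ECL detection.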

SH-SY5Y = experiment: Inhibition of class 1 HDAC in human SH-SY5Y cells assessed as increase in acetylation of histone H3 at 0.1 to 1 uM after 24 hrs by Western blot analysis; format: cell-based; procedure, shortened: as §1

Histone deacetylase 2, sequence (Q92769 whole entry): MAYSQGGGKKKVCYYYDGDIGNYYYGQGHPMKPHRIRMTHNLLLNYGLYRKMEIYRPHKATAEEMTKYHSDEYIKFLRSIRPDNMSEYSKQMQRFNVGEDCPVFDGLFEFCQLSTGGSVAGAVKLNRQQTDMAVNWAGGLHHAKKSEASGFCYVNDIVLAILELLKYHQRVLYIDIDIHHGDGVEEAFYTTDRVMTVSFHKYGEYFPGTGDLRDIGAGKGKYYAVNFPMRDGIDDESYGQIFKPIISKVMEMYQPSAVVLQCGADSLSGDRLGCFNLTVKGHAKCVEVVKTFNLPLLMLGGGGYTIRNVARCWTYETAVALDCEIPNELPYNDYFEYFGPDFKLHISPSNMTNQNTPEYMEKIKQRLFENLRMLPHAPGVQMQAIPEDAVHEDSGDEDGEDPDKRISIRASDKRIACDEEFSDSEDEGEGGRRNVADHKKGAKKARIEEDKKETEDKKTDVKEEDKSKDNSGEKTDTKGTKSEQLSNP

SMILES	IC50 (Histone deacetylase 2) [nM]	IC50 [1] [nM]	IC50 (Histone deacetylase 1) [nM]	Ratio IC50 (Homo sapiens [2])	Ratio IC50 (Homo sapiens [3])	IC50 [4] [nM]	Ratio IC50 (Homo sapiens [5])	Ratio IC50 (Homo sapiens [6])	Ratio IC50 (Homo sapiens [7])	IC50 (Histone deacetylase 8) [nM]	IC50 (Histone deacetylase 3) [nM]	inhibition [8]	inhibition (SH-SY5Y)
COc1ccc(C(=O)c2ccc3c(ccn3Cc3ccc(/C=C/C(=O)NO)cc3)c2)cc1	1950	108	1440	19	26	7050	65.3	13.3	18.1	2810	2050	–	–
COc1cc(C(=O)c2ccc3c(ccn3S(=O)(=O)c3cccc(/C=C/C(=O)NO)c3)c2)cc(OC)c1OC	1770	562	1320	> 178	2.2	> 100000	> 178	2.3	3.1	1260	> 100000	–	–
COc1ccc(C(=O)c2ccc3c(ccn3Cc3ccc(C(=O)NO)cc3)c2)cc1OC	3030	15.5	2800	390	48.8	18900	1220	181	196	756	6050	–	–
COc1cc(C(=O)c2ccc3c(ccn3S(=O)(=O)c3ccc(/C=C/C(=O)NO)cc3)c2)cc(OC)c1OC	11600	972	8540	1.02	5.5	> 100000	> 103	8.8	11.9	5340	996	–	–
COc1cccc(C(=O)c2ccc3c(ccn3S(=O)(=O)c3cccc(/C=C/C(=O)NO)c3)c2)c1	4800	1810	1210	0.2	1.9	7740	4.3	0.7	2.7	3530	323	–	–
O=C(CCCCCCNC(=O)c1cnc(N(c2ccccc2)c2ccccc2)nc1)NO	–	–	–	–	–	–	–	–	–	–	–	Active	Active
COc1ccc(C(=O)c2ccc3c(ccn3S(=O)(=O)c3cccc(/C=C/C(=O)NO)c3)c2)cc1	424	751	1460	0.3	1.1	5890	7.8	1.7	0.6	812	232	–	–
